Source: PubChem BioAssay
5HT1a antag = human 5-HT1a receptor antagonists, primary screen, cell-based, CHO, Ga15 NFAT-bla reporter; 5-hydroxytryptamine receptor 1A (Homo sapiens), P08908; actives 0.68% (n = 62,000); CHO 5-HT1a Ga15 NFAT-bla reporter, antagonist mode; AID 612, 2007; inhibition, % at 10 µM;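 active = inhibition above the mean of all tested compounds plus 3 SD, cut at about 43% in these data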;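 also: receptor stimulated by 5-CT agonist at 100 nM near EC80; beta-lactamase reporter measured by ratiometric fluorescence of a cleavable substrate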
5HT1E ag = 5-HT1E receptor agonists, primary screen, cell-based, HTS. CHO 5-HT1E Ga15 NFAT-bla reporter, FRET; 0% DMSO wells, 100% control agonist wells. 5-hydroxytryptamine receptor 1E (Homo sapiens), P28566. activation, % at 6 µM. actives 0.69% (n = 65,000);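 active = activation above a set limit, the screen-wide mean activation plus 3 SD, cut at about 8.5% in these data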
Target sequence (P28566 whole entry, looked up): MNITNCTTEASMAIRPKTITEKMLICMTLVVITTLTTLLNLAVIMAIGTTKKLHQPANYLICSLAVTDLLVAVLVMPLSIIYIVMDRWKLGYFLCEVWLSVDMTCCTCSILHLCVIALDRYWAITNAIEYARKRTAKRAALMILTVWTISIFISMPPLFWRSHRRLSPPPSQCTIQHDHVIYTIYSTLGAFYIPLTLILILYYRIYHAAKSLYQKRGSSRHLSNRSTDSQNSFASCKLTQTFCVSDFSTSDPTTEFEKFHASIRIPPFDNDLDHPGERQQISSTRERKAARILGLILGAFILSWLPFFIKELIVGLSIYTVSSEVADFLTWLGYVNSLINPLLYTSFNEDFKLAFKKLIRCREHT
S1P1 ag-PAM = S1P1 agonists and agonism potentiators, primary screen, cell-based, primary and confirmation screens, CRE-bla reporter. AID 449, 2006. actives 0.57% (n = 56,000). S1P1 CRE-bla cells, forskolin, beta-lactamase FRET, potentiator mode; S1P1 agonist co-added at EC20, 2 nM; 100% = saturating reference agonist, 0% = basal. activation, % at 9.5 µM. Sphingosine 1-phosphate receptor 1 (Homo sapiens), P21453;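 active = activation above a cutoff set at the mean activation of all tested compounds plus 3 SD, cut at about 54% in these data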;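 also: forskolin at 4 µM as EC80 and the EC20 agonist is SEW2871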
HTR1E antagonist = 5-HT1E receptor antagonists, primary screen, cell-based, HTS | actives 0.99% (n = 65,000) | 5-hydroxytryptamine receptor 1E (Homo sapiens), P28566 | CHO 5-HT1E Ga15 NFAT-bla reporter, FRET, antagonist | inhibition, % at 6 µM | AID 571, 2007;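 active = inhibition above a set limit, the mean inhibition across every tested compound plus 3 SD, cut at about 29% in these data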;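 also: signal is the 460 over 535 nm emission ratio of beta-lactamase substrate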
HTR1A agonist = human 5-HT1a receptor agonists, primary screen, cell-based, CHO, Ga15 NFAT-bla reporter; CHO 5-HT1a Ga15 NFAT-bla reporter, FRET ratio; 0% basal, 100% maximal reference agonist; AID 567, 2006; activation, % at 10 µM; actives 0.56% (n = 65,000);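 active = activation above the screen-wide mean activation plus 3 SD, cut at about 19% in these data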
S1P3 agonist = human S1P3 receptor agonists, primary screen, cell-based, primary and confirmation, NFAT-BLA reporter; actives 0.1% (n = 60,000); activation, % at 4.5 µM; S1P3 NFAT-BLA reporter cells, agonism, FRET ratio; relative to 1 µM S1P, basal subtracted; Sphingosine 1-phosphate receptor 3 (Homo sapiens), Q99500;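 active = activation above the screen-wide mean plus 3 SD, cut at about 4.5% in these data, passing the limit was not always enough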
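material = human S1P3 NFAT-BLA reporter CHO cells | schedule = 4 h compound at 37 °C, 2 h substrate at RT | measured by = fluorescent BLA substrate, ex 405 nm, em 460/535 nm ratio | controls = 1 µM S1P reference | replication = primary once, confirmation triplicate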
Each line names hits and unclear results; the compound was inactive in the other large screens. Sampled rows, rich in hits. Any-hit rate of the full collection: about 3%.

COC(=O)c1cc2ccsc2n1CC(=O)Nc1ccc(N(C)C)cc1	none
COc1cc(C(=O)N2CCN(c3cccc(C)c3C)CC2)cc(OC)c1OC	HTR1E antagonist 50
C=CCn1c(N)c(C(=O)OC(C)(C)C)c2nc3ccccc3nc21	none (no result: 5HT1a antag)
Cc1cc(C2=CC(C)(c3cc(C)oc3C)Nc3nc(C(F)(F)F)nn32)c(C)o1 (centres undefined)	5HT1a antag 60
COc1ccc(/C=N/n2cncn2)cc1CSc1ccccn1	5HT1E ag 16 (no result: 5HT1a antag)
COc1ccc(C(=O)N2c3cc4c(cc3C(C)=CC2(C)C)OCO4)cc1	5HT1a antag 54
O=C(Oc1ccc(-c2nnco2)cc1)N(c1ccccc1)c1ccccc1	S1P3 agonist 16 (no result: S1P1 ag-PAM)
COCCn1c(N)c(C(=O)NCc2cccs2)c2nc3ccccc3nc21	none
CC1CCN(S(=O)(=O)c2ccc(S(=O)(=O)NCC3COCCO3)cc2)CC1 (centres undefined)	5HT1E ag 26
CC1CCCCN1C(=O)CSc1nnc(-c2c[nH]c3ccccc23)o1 (centres undefined)	5HT1E ag 23
CCC(=O)N1CCN(c2nc(C)nc3sc(C)c(C)c23)CC1	none
C/C(NC(=O)c1cccs1)=C1\C(=O)C[C@@H]2[C@H]1C2(C)C	none (no result: 5HT1a antag)
S=C(c1ccc(-c2ccccc2Cl)o1)N1CCOCC1	none
CC(=O)C1=C(O)C(=O)N(c2cccc(C(=O)O)c2)C1c1ccc(F)cc1 (centres undefined)	none (no result: 5HT1a antag)
O=C(Nc1ccccc1)N1CCN(c2nc3ccccc3s2)CC1	5HT1E ag 12
O=C(CN1C(=O)NC2(CCCCCC2)C1=O)N1CCC(Cc2ccccc2)CC1	none
Cc1cccc(CCNC(=O)c2nnc(Cc3ccc(Cl)cc3)o2)c1	none
CC(=O)N1CCc2cc(C(=O)CN3CCN(c4cccc(Cl)c4)CC3)ccc21	5HT1E ag 26
CCOC(=O)c1cccc2c1-c1ccccc1/C2=N/O	S1P1 ag-PAM 62
COc1ccc(N2C(=O)CCC(C(=O)Nc3cccc(C)n3)C2c2ccc(OC)c(OC)c2)cc1 (centres undefined)	HTR1A agonist 29 (no result: S1P1 ag-PAM, S1P3 agonist)
CCCCn1c(N)c(N(CCC(C)C)C(=O)CSc2nnc(C)s2)c(=O)[nH]c1=O	none
O=S(=O)(C/C(=C/CO)S(=O)(=O)c1ccccc1)c1ccccc1	5HT1a antag 92, S1P1 ag-PAM 82, HTR1E antagonist 106
CCOC(=O)c1c(C)nn(Cc2cccc(Cl)c2)c1N	none
O=C(CSc1nnc(Cc2cccs2)n1Cc1ccco1)Nc1cccc(Cl)c1	none
CCCn1cnc2c(c1=O)c1nc3ccccc3nc1n2Cc1ccccc1OC	none
COc1ccccc1N1CCN(CCc2n[nH]c(=S)n2-c2ccccc2)CC1	5HT1a antag 69.2, 5HT1E ag 30.3
CCCc1nc2ccccc2c2nc(N)nn12	HTR1E antagonist 34.2
CCOC(=O)c1ccc(N=c2sc(C(=O)OC)cc(=O)n2CCCN2CCOCC2)cc1	HTR1E antagonist 40
CCOC(=O)c1[nH]c(C)c(C(=O)Nc2ccccc2C)c1C	none
Cc1cc(C(=O)OCn2nnc3ccccc3c2=O)c(C)o1	none (no result: S1P1 ag-PAM, S1P3 agonist)
COc1ccc(-c2nc(N)ncc2Oc2ccccc2Br)c(O)c1	5HT1a antag 44
CN1C(=O)NC(NC(=O)c2ccco2)(C(F)(F)F)C1=O (centres undefined)	none (no result: 5HT1a antag)
OCCN1CCN(Cc2cccc(Oc3ccc(Cl)cc3)c2)CC1	5HT1E ag 10
Cc1nn(C)cc1CN(C)C(=O)c1sc2cccc(Cl)c2c1Cl	none (no result: S1P1 ag-PAM)
Cc1ccccc1Cn1cc(NC(=O)c2noc3c2CC(C(C)(C)C)CC3)cn1 (centres undefined)	HTR1A agonist 26
CCCOCCOC(=O)c1[nH]c2c(c1C)C(=O)CC(c1cc(OC)ccc1OC)C2 (centres undefined)	5HT1a antag 76, HTR1E antagonist 81
